High-throughput results (PubChem)
KCNQ1 inh = inhibitors of human KCNQ1 potassium channel; P51787; CHO-K1 KCNQ1, FluxOR thallium flux fluorescence; stronger effect = higher value; B-score at 10 µM; actives 1.3% (n = 310,000); AID 2642;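 active = compounds whose thallium flux B-score, printed positive for inhibition, exceeds three library SD while starting fluorescence stays within three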;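 note: channel opened by potassium depolarization with thallium stimulus after 20 min compound exposure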
KCNK3 inh = human KCNK3 channel inhibition, primary screen; O14649; CHO-KCNK3 thallium flux, FluxOR fluorescence; stronger effect = lower value; B-score at 10 µM; actives 0.84% (n = 340,000);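 active = B-score under library mean minus 4 SD, starting fluorescence ratio at most library mean plus 5 SD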;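 note: more negative B-score means stronger inhibition of thallium flux through KCNK3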
Target sequence (O14649 whole entry, looked up): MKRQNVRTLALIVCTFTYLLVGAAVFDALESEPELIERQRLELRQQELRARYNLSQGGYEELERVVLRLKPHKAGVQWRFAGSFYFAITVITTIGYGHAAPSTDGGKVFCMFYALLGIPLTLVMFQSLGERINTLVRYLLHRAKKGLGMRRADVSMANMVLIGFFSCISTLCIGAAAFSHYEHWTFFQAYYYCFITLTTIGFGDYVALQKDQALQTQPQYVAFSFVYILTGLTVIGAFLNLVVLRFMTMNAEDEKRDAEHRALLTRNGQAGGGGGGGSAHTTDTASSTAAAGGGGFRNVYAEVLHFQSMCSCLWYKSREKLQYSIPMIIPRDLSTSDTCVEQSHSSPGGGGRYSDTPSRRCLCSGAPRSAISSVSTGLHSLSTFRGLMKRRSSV
hERG protect = shields human hERG channel from block by proarrhythmic agents; Q12809; CHO-hERG, FluxOR thallium flux, dofetilide IC70 present; activation (rescue from dofetilide block), less the hit threshold, % at 10 µM; actives 0.51% (n = 310,000); AID 1511;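 active = activation above the mean of controls blocked by dofetilide plus 5 SD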;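 note: thallium influx through hERG after potassium depolarization seen as dye fluorescence rise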
KCNQ1 act = potentiators or activators of human KCNQ1 potassium channel; CHO-K1 KCNQ1, thallium flux FluxOR fluorescence; stronger effect = higher value; actives 0.35% (n = 310,000); B-score at 10 µM;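 active = fluorescence ratio B-score, a plate-corrected score, at least three library SD, with initial intensity B-score within 5 SD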
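System: CHO-K1 cells stably expressing KCNQ1 / Medium: assay buffer for compound exposure, DMSO matched across wells / Reagent: thallium- and potassium-containing depolarizing buffer / Compound: one concentration, matched DMSO / Incubation: 20 min compound pretreatment at room temperature / Measured by: kinetic FluxOR fluorescence, 10 s baseline plus 110 s post-stimulus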
KCNK9 inh = inhibitors of human KCNK9 two-pore domain potassium channel; HEK293 KCNK9, FluxOR thallium flux fluorescence; stronger effect = lower value; B-score at 10 µM; actives 1.2% (n = 310,000); AID 488922;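 active = ratio B-score over 3 SD below the library mean, with starting fluorescence within 5 SD of its mean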;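 note: negative B-score means less thallium flux so channel inhibition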
Kir21 block = blocks the mouse Kir2.1 inward-rectifier potassium channel. actives 0.85% (n = 310,000). HEK293-Kir2.1, FluxOR thallium flux fluorescence; stronger effect = lower value. B-score at 10 µM. P35561;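 active = fluorescence ratio B-score at or below minus 3 SD of library scores, with starting-brightness B-score within 2 SD, cut at about -4.2 in these data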;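 note: channel flux triggered by added potassium and thallium sulfate stimulus; B-score of peak minus minimum fluorescence over baseline after thallium stimulus; more negative B-score means stronger Kir2.1 block with less thallium influx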
An asterisk follows results filed as active; i = inactive; / = no result shown. Rows were chosen to be rich in hits. Some 3.7% of all compounds tested hit in one or more screens of this group.

SMILES	KCNQ1 inh	KCNK3 inh	hERG protect	KCNQ1 act	KCNK9 inh	Kir21 block
O=C(CNS(=O)(=O)c1c(Cl)cccc1Cl)N1CCCCCC1	i	i	-2	i	i	-4.6*
O=C(NC(=S)Nc1ccccc1N1CCCCC1)c1cccs1	i	i	7.5*	12*	i	-0.38
CCOc1ccc(Br)cc1S(=O)(=O)Nc1ccc(NC(=O)c2ccccc2C)cc1	i	i	-11	i	-7.4*	-0.63
COc1ccc(CNCCC(c2ccc(OC(C)C)cc2)c2ccccc2OC)cc1 (stereo unspecified)	9*	i	-20	i	i	-7.4*
COc1ccc(S(=O)(=O)N2CCN(Cc3ccc4c(c3)OCO4)CC2)cc1	i	i	-6	i	i	0.12
O=C(COC(=O)C1CC1)Nc1c(Cl)cccc1C(F)(F)F	i	i	-12	i	i	-2.5
CCCCCCc1cc2cc(C(=O)Nc3ccc(OC)cc3)c(=O)oc2cc1O	i	i	0	i	i	0.06
O=C1NC(=O)/C(=C/c2ccc(N3CCOCC3)o2)N1	i	i	-6	i	i	0.96
CN(CC(=O)NCc1ccccc1)Cc1ccc(Cl)cc1	i	i	-4	i	i	-1.4
O=C(CSc1c(Cl)cccc1Cl)N1CCC(c2nc3ccccc3s2)CC1	i	i	-6	i	i	0.91
CCOc1ccc(N(C)S(=O)(=O)c2ccc(C)c(C(=O)OCC(=O)c3c[nH]c4ccccc34)c2)cc1	i	i	-10	i	-7.6*	2.2
CCCN1C(=O)/C(=C\C=C2/C=CN(CC)c3ccccc32)SC1=S	i	i	-14	i	i	1.5
CCN(C(=O)COC(=O)C(c1ccccc1)c1ccccc1)c1c(N)n(Cc2ccccc2)c(=O)[nH]c1=O	/	i	/	/	/	/
COc1ccc(NS(=O)(=O)c2cc3c4c(c2)CCN4C(=O)CC3)c(OC)c1	i	i	-5	i	i	-1.3
CCC(C)(C)n1nnnc1C(c1ccncc1)N1CCC(Cc2ccccc2)CC1 (stereo unspecified)	i	i	-3	i	i	-0.67
CCN1CCCC(OC(=O)c2cc(-c3ccccc3Cl)nc3ccccc23)C1 (stereo unspecified)	i	i	-11	i	-6.7*	-3.7
CCCCN(CCCC)C(=O)c1cc(Cl)ccc1[N+](=O)[O-]	i	i	-11	i	i	-7*
O=C(C=Cc1ccccc1O)c1ccccc1O	/	i	/	/	/	/
CC(C)Cn1c(C(C)C)nc([N+](=O)[O-])c1Sc1ccc(Cl)cn1	i	i	-18	i	i	-0.55
Fc1ccc(NC(=S)NCCc2ccc(Cl)cc2)cc1	i	i	-22	i	i	-4.4*
Cc1cc(OCC(=O)NNC(=S)NC(=O)c2cccs2)ccc1Cl	i	i	-20	15*	i	-2
CC(NC(=O)c1ccccc1Br)c1nnc(SCC(=O)NC2=NCCS2)n1C (stereo unspecified)	i	i	-2	i	i	1.8
CCCCCCc1cc2cc(C(=O)NC)c(=N)oc2cc1O	i	i	-24	i	i	-13
COc1ccccc1COCC(O)CN1CCCCC1CO (stereo unspecified)	i	i	-1	i	i	0.31
Cc1ccc(C(=O)NCC(=O)OCC(=O)NC(C)C2CC3CCC2C3)cc1 (stereo unspecified)	/	i	/	/	/	/
SMILES	KCNQ1 inh	KCNK3 inh	hERG protect	KCNQ1 act	KCNK9 inh	Kir21 block
CCN1CCc2c(sc(NC(=O)c3ccc(S(=O)(=O)N(C)c4ccccc4)cc3)c2C(=O)NC)C1	21*	i	-22	i	i	-3.3
c1ccc(CSc2nnc(-c3cccs3)n2Cc2ccco2)cc1	i	i	-28	i	i	-7.7*
COc1cccc(C(C)NC(=O)Nc2cc(Cl)ccc2OC)c1 (stereo unspecified)	i	i	-12	i	i	-0.18
CCOc1ccc(S(=O)(=O)Nc2ccc3c(c2)OCO3)cc1	i	i	-9	i	i	0.58
CC(C)NC(=S)NC(c1ccccc1)(c1ccccc1)c1ccccc1	10*	i	-4	i	i	0.44
O=C(c1ccco1)N1CCN(S(=O)(=O)c2ccc(C3CCCCC3)cc2)CC1	i	i	8.2*	i	i	0.22
CC(C)NC(=O)/C(C#N)=C\c1ccc(N(C)C)o1	i	i	-21	i	-7*	-3.7
COC(=O)c1cc(=O)n(Cc2ccc3c(c2)OCO3)c(=Nc2ccc(F)cc2)s1	6*	i	-8	i	-8*	-2.2
O=[N+]([O-])c1cccc(-c2ccc(SCc3cccnc3)nn2)c1	6*	i	-8	i	i	1.1
CN1CCN(CCOC2Cc3ccccc3Sc3ccc(Cl)cc32)CC1 (stereo unspecified)	i	i	-22	i	i	-10*
CCn1ncc(/C=N/NC(=O)c2ccc3c(c2)OCO3)c1C	i	i	-5	i	i	-0.06
NC(=O)c1ccsc1NC(=O)c1ccc(S(=O)(=O)N2CCCc3ccccc32)cc1	i	i	-8	i	i	1.1
Cn1c(N/N=C/c2c[nH]c3ccccc23)nc2ccccc21	i	i	-24	i	i	-5.2*
CCCc1nc2ccccc2c(C(=O)N(CC)CC(=O)NCc2cccs2)c1CC	/	i	/	/	/	/
Cc1cc(OCC(=O)NCCc2c[nH]c3ccccc23)c2c(C)cc(=O)oc2c1	i	i	-6	i	i	-0.66
OC(CCc1ccncc1)COc1ccccc1 (stereo unspecified)	i	i	-4	i	i	-1.1
Cn1ncc(Cl)c1C(=O)Nc1cccc(Cl)c1	i	i	-5	i	i	-0.19
O=C1NCCCCC1NS(=O)(=O)c1ccc(Cl)cc1 (stereo unspecified)	i	i	-6	i	i	1.8
Cc1ccc(S(=O)(=O)c2c(C)nn(C(C)(C)C)c2OC(=O)C2CCCC2)cc1	i	-8.8*	-3	i	-8*	-0.69
O=C(CSc1nccn1-c1ccc(Cl)cc1)NCc1ccc2c(c1)OCO2	i	i	-2	i	i	-4.5*
O=C(NNC(=S)NC(=O)c1ccc(Br)cc1)c1cccc([N+](=O)[O-])c1	i	i	-1	21*	i	0.01
COc1cccc(CN(C)CC(=O)Nc2ccccc2N2CCOCC2)c1OC	i	i	5.1*	i	i	-2.5
NC(Cc1c[nH]c2ccccc12)C(=O)NCc1ccccc1 (stereo unspecified)	i	i	0	i	i	-0.2
Cc1ccc2c(c1)NC(=O)C(CC(=O)Nc1ccc(Br)c(C)c1)O2 (stereo unspecified)	i	i	-7	i	i	0.06
